Results from the RNAGym collection of RNA variant scans (doi:10.1002/anie.201605470).

B1: Osa-1-4 twister ribozyme (parent)
chain: CCGCCUAACACUGCCAAUGCCGGUCCCAAGCCCGGAUAAAAGUGGAGGGGGCGG

Variants of: B1
Test: self-cleavage, relative activity (ratio to wild type); higher = more cleavage; co-transcriptional
Outline: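 In vitro transcription at 37 °C for 2 h allowed the twister ribozyme to cleave itself as it was made. Its 54-nucleotide Oryza sativa template had been synthesised with 97 % wild-type base and 1 % of each other base at the 48 positions downstream of the cleavage site. A template-switching oligonucleotide was used for reverse transcription, followed by PCR amplification and deep sequencing. Whether reads carried upstream sequence set the cleavage status, and relative activity is the fraction cleaved normalised to wild type.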

| Variant | self-cleavage |
| --- | --- |
| A28C U24G | 0.05 |
| A28C U24C | 0.18 |
| A28C U24A | 0.14 |
| A28G G47U | 0.07 |
| A28G G47A | 0.08 |
| A28G G47C | 0.04 |
| A28G A29U | 0.06 |
| A28G A29C | 0.02 |
| A28G A29G | 0.08 |
| A28G C11G | 0.06 |
| A28G C11A | 0.09 |
| A28G C11U | 0.16 |
| A28G | 0.48 |
| A28C U12C | 0.34 |
| A28C U12A | 0.89 |
| A28C U12G | 0.15 |
| A28G G23A | 0.13 |
| A28G G23U | 0.05 |
| A28G G23C | 0.04 |
| A28G G44U | 0.11 |
| A28G G44A | 0.1 |
| A28G G44C | 0.12 |
| A28G U12A | 0.12 |
| A28G U12G | 0.07 |

| Variant | self-cleavage |
| --- | --- |
| A28G U12C | 0.1 |
| A28G C9A | 0.04 |
| A28G C9U | 0.11 |
| A28G C9G | 0.29 |
| A28G C32U | 0.05 |
| A28G C32A | 0.06 |
| A28G C32G | 0.08 |
| A28G C33G | 0.05 |
| A28G C33A | 0.06 |
| A28G C33U | 0.11 |
| A28G A41U | 0.23 |
| A28G A41G | 0.14 |
| A28G A41C | 0.13 |
| A28C G51C | 0.12 |
| A28C G51A | 0.24 |
| A28C G51U | 0.28 |
| A28G G30C | 0.04 |
| A28G G30U | 0.05 |
| A28G G30A | 0.05 |
| A28G G35U | 0.15 |
| A28G G35C | 0.09 |
| A28G G35A | 0.21 |
| A28G C26G | 0.21 |
| A28G C26U | 0.11 |

| Variant | self-cleavage |
| --- | --- |
| A28G C26A | 0.03 |
| A28G G19U | 0.08 |
| A28G G19C | 0.05 |
| A28G G19A | 0.15 |
| A28C G47C | 0.08 |
| A28C G47A | 0.2 |
| A28C G47U | 0.19 |
| A28G C27U | 0.07 |
| A28G C27A | 0.06 |
| A28G C27G | 0.1 |
| A28G G54U | 0.27 |
| A28G G54A | 0.15 |
| A28G G54C | 0.14 |
| A28G U18G | 0.59 |
| A28G U18C | 0.23 |
| A28G U18A | 0.34 |
| A28G A46C | 0.04 |
| A28G A46G | 0.5 |
| A28G A46U | 0.05 |
| A28G G22A | 0.14 |
| A28G G22C | 0.06 |
| A28G G22U | 0.1 |
| A28G G50U | 0.23 |
| A28G G50A | 0.28 |

| Variant | self-cleavage |
| --- | --- |
| A28G G50C | 0.14 |
| A28G G48C | 0.05 |
| A28G G48U | 0.04 |
| A28G G48A | 0.04 |
| A28G A8U | 0.07 |
| A28G A8C | 0.05 |
| A28G A8G | 0.19 |
| A28C U18G | 1.01 |
| A28C U18C | 0.72 |
| A28C U18A | 0.96 |
| A28G G34A | 0.21 |
| A28G G34C | 0.08 |
| A28G G34U | 0.1 |
| A28G G53A | 0.14 |
| A28G G53U | 0.1 |
| A28G G53C | 0.06 |
| A28G C25G | 0.09 |
| A28G C25U | 0.11 |
| A28G C25A | 0.04 |
| A28G A40U | 0.09 |
| A28G A40G | 0.14 |
| A28G A40C | 0.05 |
| A28G A36U | 0.36 |
| A28G A36C | 0.09 |

| Variant | self-cleavage |
| --- | --- |
| A28G A36G | 0.45 |
| A28G G13C | 0.03 |
| A28G G13U | 0.01 |
| A28G G13A | 0.05 |
| A28G A39C | 0.11 |
| A28G A39U | 0.16 |
| A28G A39G | 0.17 |
| A28G G45A | 0.05 |
| A28G G45U | 0.05 |
| A28G G45C | 0.04 |
| A28G G51C | 0.06 |
| A28G G51A | 0.11 |
| A28G G51U | 0.06 |
| A28G C52A | 0.2 |
| A28G C52U | 0.46 |
| A28G C52G | 0.32 |
| A28G U24C | 0.07 |
| A28G U24G | 0.02 |
| A28G U24A | 0.06 |
| A28C G45U | 0.08 |
| A28C G48A | 0.09 |
| A28C G48U | 0.07 |
| A28C G48C | 0.08 |
| A28G C31U | 0.08 |

| Variant | self-cleavage |
| --- | --- |
| A28G C31G | 0.09 |
| A28G C31A | 0.02 |
| A28C G53C | 0.08 |
| A28C G53U | 0.23 |
| A28C G53A | 0.78 |
| A28G C20U | 0.31 |
| A28G C20G | 0.08 |
| A28G C20A | 0.37 |
| A28C G49C | 0.07 |
| A28C G49A | 0.16 |
| A28C G49U | 0.13 |
| A28C U37A | 0.74 |
| A28C U37G | 0.98 |
| A28C U37C | 1.01 |
| A28G C21G | 0.06 |
| A28G C21A | 0.07 |
| A28G C21U | 0.23 |
| A28G A38U | 0.23 |
| A28G A38C | 0.21 |
| A28G A38G | 0.22 |
| A28G U37G | 0.51 |
| A28G U37C | 0.37 |
| A28G U37A | 0.25 |
| A28G C15G | 0.23 |

| Variant | self-cleavage |
| --- | --- |
| A28G C15U | 0.08 |
| A28G C15A | 0.08 |
| A28G G42U | 0.04 |
| A28G G42C | 0.07 |
| A28G G42A | 0.1 |
| A28C G54U | 0.95 |
| A28C G54A | 0.91 |
| A28C G54C | 0.86 |
| A28C U43C | 0.33 |
| A28C U43G | 0.32 |
| A28C U43A | 0.72 |
| A28C G50A | 0.81 |
| A28C G50C | 1 |
| A28C G50U | 0.98 |
| A28G A7G | 0.38 |
| A28G A7C | 0.04 |
| A28G A7U | 0.07 |
| A28G G49U | 0.06 |
| A28G G49C | 0.04 |
| A28G G49A | 0.06 |
| A28G C14U | 0.11 |
| A28G C14G | 0.15 |
| A28G C14A | 0.05 |
